# Assay outcomes deposited in PubChem by several laboratories.
# Rev-RRE block = HIV-1 Rev-RRE binding inhibitors, primary screen, biochemical, FRET, protein-RNA interaction. P05866. Rev peptide-RRE RNA binding. inhibition, % at 8 µM. hit rate 0.79% among 97,000. AID 704, 2007;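 active means inhibition above the screen-wide mean plus 3 SD, cut at about 35% in these data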;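 further: 0% = median DMSO wells and 100% = median Neomycin B control wells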
# Target sequence (P05866 whole entry, looked up): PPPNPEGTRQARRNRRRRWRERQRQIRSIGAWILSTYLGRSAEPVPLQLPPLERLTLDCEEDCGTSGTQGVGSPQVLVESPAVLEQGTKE
#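 Test system – labelled RRE RNA duplex and labelled Rev peptide · Reagent – labelled Rev peptide · Doses – one concentration, 8 µM nominal · Incubation – 5 + 15 min at 25 °C · Signal – FRET fluorescence readout · Read-out basis – % inhibition of FRET ratio versus controls · Control set – DMSO wells as 0% and neomycin B wells as 100% inhibition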
# CYP2C9 act = human CYP2C9 activators, primary screen, biochemical, luminescence; Cytochrome P450 2C9 (Homo sapiens), P11712; recombinant CYP2C9, luciferin-H conversion; active compounds read high; factor 1 = untreated enzyme, 0 = blocked; hit rate 1.4% among 96,000; activation factor at 5 µM; AID 1024, 2008;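 active means activation factor of 2 or more for CYP2C9 at a 5 µM dose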;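 further: 0 = sulfaphenazole-blocked wells and 1 = vehicle-only wells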
# Target sequence (P11712 whole entry, looked up): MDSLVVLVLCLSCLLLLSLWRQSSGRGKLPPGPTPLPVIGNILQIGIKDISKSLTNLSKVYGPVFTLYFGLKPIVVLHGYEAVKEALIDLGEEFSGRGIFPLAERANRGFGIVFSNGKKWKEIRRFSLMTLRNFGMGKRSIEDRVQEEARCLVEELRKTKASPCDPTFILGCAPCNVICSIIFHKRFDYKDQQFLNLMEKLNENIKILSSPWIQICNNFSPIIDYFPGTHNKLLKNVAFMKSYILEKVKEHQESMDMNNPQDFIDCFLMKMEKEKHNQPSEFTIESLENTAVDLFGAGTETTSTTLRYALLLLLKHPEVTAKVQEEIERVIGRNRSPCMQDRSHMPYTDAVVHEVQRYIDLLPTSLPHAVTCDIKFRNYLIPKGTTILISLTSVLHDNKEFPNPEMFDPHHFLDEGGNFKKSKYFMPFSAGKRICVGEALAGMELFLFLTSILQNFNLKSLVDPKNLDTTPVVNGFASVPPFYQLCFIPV
# CYP2C9 inh = blockers of cytochrome P450 2C9 activity – biochemical, luminescence, ADME assay, primary screen. hit rate 20% among 96,000. P11712. inhibition, % at 5 µM. CYP2C9 Supersomes, luciferin-H conversion;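 active means blocking of liver enzyme CYP2C9 beyond about 50% at 5 µM, limit read from the data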
# Cav3 T inh = Cav3.2 calcium influx blockers – cell-based, Fluo-4 calcium fluorescence, FDSS, MLSMR library, primary screen; Voltage-dependent T-type calcium channel subunit alpha-1H (Homo sapiens), O95180; Cav3.2-expressing cells; active compounds read low; B-score at 10 µM; hit rate 4% among 100,000; AID 449739, 2010;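 active means single-dose well whose peak fluorescence ratio is a statistical outlier from its plate by either plate-standardised score or position-corrected B-score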
# CYP2C19 activ = human CYP2C19 activators, primary screen, biochemical, luminescence. recombinant CYP2C19, luciferin-H EGE luminescence; active compounds read high; 0 = fully inhibited enzyme, 1 = untreated enzyme. 96,000 tested, under 10 active. activation factor at 5 µM;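 active means activation factor of at least 2 at 5 µM in the primary screen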;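 further: 0 = wells with 2.5 mM tranylcypromine and 1 = vehicle-only wells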
# CYP2C19 inh = blockers of cytochrome P450 2C19 activity – biochemical, luminescence, ADME assay, primary screen; hit rate 21% among 96,000; inhibition, % at 5 µM; AID 778, 2007; P33261; CYP2C19 Supersomes, luciferin-H EGE luminescence, 30 min;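 active means CYP2C19 inhibition above a set limit at 5 µM in the primary screen, cut at about 50% in these data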;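 further: plate controls were negative control wells for no effect and 2.5 mM tranylcypromine positive control for full effect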
# * = called active by the depositor; . = no result shown. Sampled rows, rich in hits. Any-hit rate of the full collection: about 27%.
SMILES,Rev-RRE block,CYP2C9 act,CYP2C9 inh,Cav3 T inh,CYP2C19 activ,CYP2C19 inh
Cc1nc2ncnn2c(N2CCN(C(=O)Cc3cccs3)CC2)c1C,8.0,0.9,6.0,1.56,1,1.1
CC(/C=N/N1CCN(c2ccccc2)CC1)=C\c1ccco1,4.2,0.8,22.6,-0.448,0.4,56.3*
Oc1ccc2ccccc2c1/C=N/n1cnnc1,.,.,.,0.554,.,.
C/C(=N\S(=O)(=O)c1ccc(C)cc1)N1CCN(S(=O)(=O)c2ccccc2)C1C(C)C (configuration not stated),6.5,2.4*,-135.9,-0.284,0.2,78.4*
CCNC(=O)[C@@H]1CCCN1C(=O)[C@H](CCCN=C(N)N)NC(=O)[C@H](CC(C)C)NC(=O)[C@@H](CC(C)C)NC(=O)[C@H](Cc1ccc(O)cc1)NC(=O)[C@H](CO)NC(=O)[C@H](Cc1c[nH]c2ccccc12)NC(=O)[C@H](Cc1cnc[nH]1)NC(=O)[C@@H]1CCC(=O)N1,.,.,.,-0.546,.,.
COc1ccc(S(=O)(=O)N(C)c2ccc(C(=O)N3CCC(C(N)=O)CC3)cc2)cc1,2.0,0.5,50.5*,0.966,1.1,-8.0
COC(=O)C(Cc1ccccc1)NS(=O)(=O)c1ccccc1Br (configuration not stated),.,.,.,-0.0153,.,.
CCN(CC)S(=O)(=O)c1ccc(NC(=O)CSc2nnc(-c3cccc(OC)c3)n2C)cc1,8.4,0.5,51.9*,-1.32,0.8,23.0
CC(=O)N(CC1CCCO1)c1nnc(-c2ccccn2)s1 (configuration not stated),1.5,0.7,25.7,0.868,0.8,23.6
CCCOc1ccc(Cn2c(C)nc([N+](=O)[O-])c2SCC(O)COC)cc1[N+](=O)[O-] (configuration not stated),16.4,0.6,43.4,-0.514,0.6,42.4
CCOC(=O)N1CCN(C(=O)C2CCCN(Cc3nc(-c4ccc(Cl)cc4)oc3C)C2)CC1 (configuration not stated),6.0,1.1,-9.7,.,1,3.2
CCCCC(C(=O)NCCC(C)C)N(CCCN1CCOCC1)C(=O)c1snc(C(N)=O)c1N (configuration not stated),0.2,1,-1.6,0.0796,1,2.1
Cn1cccc1Cc1nnc(SCC(=O)NC2CCCCC2)n1CCc1ccccc1,.,0.6,42.3,-1.6,0.6,44.2
O=C(Nc1ccc(Cl)cc1C(=O)N1CCOCC1)c1ccco1,7.5,1,2.4,0.236,1.1,-8.8
Cc1cc(C)c2cc(CN(Cc3ccc4c(c3)OCO4)Cc3nnnn3Cc3ccco3)c(=O)[nH]c2c1,9.6,0.2,80.5*,-0.982,0.3,67.2*
C=CCc1cccc2cc(C(=O)NCc3cccnc3)c(=O)oc12,.,0.9,12.9,0.838,0.3,70.3*
O=C(NCc1ccco1)C1CCCN1C(=O)NCc1ccccc1 (configuration not stated),-0.4,1,3.4,1.01,0.9,5.3
Cn1c(=O)c2nc(-c3ccc(Cl)cc3Cl)oc2c2ccccc21,.,.,.,-0.089,.,.
COc1ccc(-n2cnc3ccccc32)cc1,6.4,0.4,58.7*,0.0455,0.4,61.2*
CCCNS(=O)(=O)c1ccc(CCC(=O)NCc2ccc3c(c2)OCO3)cc1,5.1,0.3,74.3*,0.45,0.2,80.5*
COc1ccccc1CN(C(=O)Cc1cccs1)C(C(=O)NC1CCCC1)c1ccncc1 (configuration not stated),-5.8,0.5,49.9,-0.394,0.2,76.9*
CCOC(=O)c1cc2sc(C)cc2n1C(C)C(=O)OCC (configuration not stated),6.7,0.5,54.5*,-2.68,0,95.4*
Cc1nn(CCCC(=O)Nc2sc3c(c2C#N)CCC3)c(C)c1[N+](=O)[O-],-2.8,0.6,41.2,-0.616,0.7,29.8
COc1ccc(NC(=O)c2ccc(C(=O)c3ccccc3)o2)cc1,5.7,0.6,37.6,-0.0642,1,4.2
Cc1ccc(N(C(=O)CNC(=O)c2ccco2)C(C(=O)NCC2CCCO2)c2ccccc2)cc1 (configuration not stated),.,0.8,16.3,0.203,0.1,85.1*
SMILES,Rev-RRE block,CYP2C9 act,CYP2C9 inh,Cav3 T inh,CYP2C19 activ,CYP2C19 inh
CCOC(=O)c1c(C)nc2c(c1-c1cc(OC)c(OC)c(OC)c1)C(=O)c1ccccc1-2,-1.2,0.7,25.8,0.224,0.7,33.3
CC(=O)c1ccc(OCCCC(=O)NCC(c2ccco2)N(C)C)cc1 (configuration not stated),-0.2,0.4,62.7*,-0.0913,0.2,80.8*
COc1cccc(/C=C/C(=O)c2ccc[nH]2)c1,2.9,0.8,17.0,.,0.3,69.8*
CCCC(C)C(=O)Nc1nc(C)c(-c2csc(Nc3cc(OC)ccc3OC)n2)s1 (configuration not stated),-5.1,0.5,53.4*,0.122,0.8,21.9
CC1CCC(NC(=O)CN2CCCN(Cc3ccc(F)cc3Cl)C2=O)CC1 (configuration not stated),1.9,0.9,7.8,-3.89*,0.9,6.1
COc1ccc2c(c1)CCc1c(C(=O)NCCCn3ccnc3)noc1-2,3.0,0.3,68.7*,0.333,0.2,81.9*
CC(C)N1CC2(c3ccccc3)CN(C(C)C)CC(c3ccccc3)(C1)C2=O,4.5,0.9,10.3,-3.4*,1,-2.5
Cc1ccc(NC(=O)N2CCC(=O)N2)cc1,-1.0,1,-4.8,-0.0203,1.1,-10.2
CCN1CCN(C(c2cccs2)C(C)NS(=O)(=O)c2ccccc2)CC1 (configuration not stated),.,.,.,0.134,.,.
CCOc1cc(CNCCO)cc(Br)c1OCc1ccccc1Cl,7.2,1.1,-5.6,-0.218,0.5,54.8*
C=CCSc1nc2ccccc2n1S(=O)(=O)c1ccc(Cl)cc1,5.5,.,.,0.18,.,.
CCCCC(=O)Nc1ccc(C(=O)N2CCCC(C(=O)OCC)C2)cc1 (configuration not stated),3.4,1,-1.3,0.467,0.1,91.8*
Clc1cccc(Cl)c1Cn1cnc2c(NCc3ccco3)ncnc21,8.8,0.9,13.6,-0.0179,1.1,-6.6
Cc1ccc(NN2C(=O)C=C(c3ccc(Cl)cc3)C2=O)cc1,2.2,0.4,55.6*,0.641,1,-4.6
COc1cccc(C2=NO[C@@H]3C(=O)N(c4ccc5c(c4)OCCO5)C(=O)[C@H]23)c1OC,3.7,0.9,12.7,0.509,1,1.5
COc1cc(-c2nc(S(=O)(=O)c3ccc(Cl)cc3)c(N3CCOCC3)o2)cc(OC)c1OC,6.7,0.4,61.9*,-0.00609,0.8,21.5
Cc1ccc(-c2[nH]ncc2/C=C(\C#N)C(=O)NC2CCCCC2)cc1,12.0,1.1,-7.7,-1.2,1.1,-5.2
Nn1c(Cc2cccc3ccccc23)nnc1SC1CCOC1=O (configuration not stated),-1.6,2.9*,-191.2,1.1,0.4,55.4*
COc1ccccc1-c1nnc(NC(=O)C(C)C)s1,.,0.8,20.4,.,0.7,28.1
O=C(CN(C(=O)CCC(=O)Nc1nccs1)c1ccccc1F)NCC1CCCO1 (configuration not stated),3.5,0.6,42.9,-0.59,0.7,25.5
Cc1cc(C)n(-c2nncn2/N=C/c2ccccc2F)n1,3.1,1.1,-10.0,1.02,1.1,-8.9
